How the values were obtained:
[1] = target: T1, Signal transducer and activator of transcription 3 (Homo sapiens, UniProt P40763); assay: Binding affinity to SH2 domain of Stat3 by fluorescence polarization assay
Procedure, shortened: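 Recombinant Stat3, expressed and purified, tested against phosphopeptides and peptidomimetics in a fluorescence polarization competition assay. Affinity is reported as an inhibition constant (K_I).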

[2] = target: T1, Signal transducer and activator of transcription 3; assay: Inhibition of SH2 domain of Stat3 constitutive phosphorylation at Tyr705 in human MDA-MB-468 cells after 2 hrs by Western blotting; assay type: cell-based
Procedure, shortened: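 MDA-MB-468 cells (4×10^5/well, DMEM 10% FCS, overnight) given prodrug from freshly made 10 mM DMSO stock for 2 h. Lysates in Hepes pH 7.4 Triton buffer with phosphatase/protease inhibitors; 12 μg protein on 8% SDS-PAGE, PVDF, probed for pStat3 Y705 by ECL, then stripped and reprobed for total Stat3.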

T1 sequence (P40763 whole entry, the tested form may be a part): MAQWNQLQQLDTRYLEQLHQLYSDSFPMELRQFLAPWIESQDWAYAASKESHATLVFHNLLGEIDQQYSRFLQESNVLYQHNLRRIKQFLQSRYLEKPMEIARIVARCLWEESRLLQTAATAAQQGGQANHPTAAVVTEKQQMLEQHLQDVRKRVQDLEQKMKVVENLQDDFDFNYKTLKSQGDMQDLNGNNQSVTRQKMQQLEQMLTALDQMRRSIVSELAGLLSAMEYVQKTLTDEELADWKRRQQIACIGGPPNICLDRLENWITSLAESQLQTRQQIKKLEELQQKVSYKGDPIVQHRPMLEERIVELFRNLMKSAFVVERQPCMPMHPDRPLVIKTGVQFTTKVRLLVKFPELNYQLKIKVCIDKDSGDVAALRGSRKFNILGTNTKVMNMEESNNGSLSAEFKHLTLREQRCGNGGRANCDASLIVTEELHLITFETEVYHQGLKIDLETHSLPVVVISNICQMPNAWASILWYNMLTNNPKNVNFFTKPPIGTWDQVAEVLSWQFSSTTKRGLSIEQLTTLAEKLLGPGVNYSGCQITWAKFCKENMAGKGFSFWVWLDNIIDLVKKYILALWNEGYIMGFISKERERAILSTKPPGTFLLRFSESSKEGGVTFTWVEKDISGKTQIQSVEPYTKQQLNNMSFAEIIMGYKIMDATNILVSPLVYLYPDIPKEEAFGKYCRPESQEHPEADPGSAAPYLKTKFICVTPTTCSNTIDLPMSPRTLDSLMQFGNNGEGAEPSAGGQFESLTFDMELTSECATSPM

Compound	Ki [1] [µM]	inhibition [2]
C/C(=C\C(=O)N[C@@H](CC(C)C)C(=O)N1CCC[C@H]1C(=O)N[C@@H](CCC(N)=O)C(=O)NCc1ccccc1)c1ccc(OP(=O)(O)O)cc1	0.066	–
CCCC[C@H](NC(=O)/C=C(\C)c1ccc(OP(=O)(O)O)cc1)C(=O)N1C[C@H]2C[C@H]2[C@H]1C(=O)NCCOC(N)=O	0.114	–
C/C(=C\C(=O)N[C@@H](CC(C)C)C(=O)N1CCC[C@H]1C(=O)NCCNC(N)=O)c1ccc(OP(=O)(O)O)cc1	0.094	–
C/C(=C\C(=O)N[C@@H](CC(C)C)C(=O)N1CCC[C@H]1C(=O)NCCOC(N)=O)c1ccc(OP(=O)(O)O)cc1	0.203	–
C/C(=C\C(=O)N[C@@H](CC(C)C)C(=O)N1CCC[C@H]1C(=O)N[C@H](C)CCC(N)=O)c1ccc(OP(=O)(O)O)cc1	0.144	–
C/C(=C\C(=O)N[C@H]1CCc2cccc3c2N(C1=O)[C@H](C(=O)NCCOC(N)=O)C3)c1ccc(OP(=O)(O)O)cc1	0.188	–
C/C(=C\C(=O)N[C@H]1CCc2cccc3c2N(C1=O)[C@H](C(=O)NCCNC(N)=O)C3)c1ccc(OP(=O)(O)O)cc1	0.386	–
C/C(=C\C(=O)N[C@@H](CC(C)C)C(=O)N1C[C@H]2C[C@H]2[C@H]1C(=O)N[C@H](C)CCC(N)=O)c1ccc(OP(=O)(O)O)cc1	0.083	–
CCCC[C@H](NC(=O)/C=C(\C)c1ccc(OP(=O)(O)O)cc1)C(=O)N1C[C@H]2C[C@H]2[C@H]1C(=O)NCCNC(N)=O	0.046	–
C/C(=C\C(=O)N[C@H]1CCc2cccc3c2N(C1=O)[C@H](C(=O)N[C@@H](CCC(N)=O)C(=O)NCc1ccccc1)C3)c1ccc(C(F)(F)P(=O)(OCOC(=O)C(C)(C)C)OCOC(=O)C(C)(C)C)cc1	–	Dose-dependent effect

— ChEMBL document CHEMBL1773023, “Potent and selective phosphopeptide mimetic prodrugs targeted to the Src homology 2 (SH2) domain of signal transducer and activator of transcription 3” (J Med Chem, 2011)
